# Assay results reported in ChEMBL document CHEMBL1255409, “In vitro activity of ceftaroline against 623 diverse strains of anaerobic bacteria” (2010).
# Tests used:
# Format in all cases: functional
# [1] = system: Bacteroides ovatus; experiment: Antimicrobial activity against Bacteroides ovatus under anaerobic conditions after 44 hrs by CLSI-M11-47 protocol based agar dilution method
# In short: (§1)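 Reference agar dilution per CLSI M11-A7 with plates made on test day. Clinical isolates were stored at −70°C in 20% skim milk, subcultured twice, and 48-h cell paste was suspended in brucella broth to 0.5 McFarland. About 10^5 CFU/spot was applied with a Steers replicator. Plates were incubated 44 h at 37°C anaerobically. MIC was the lowest concentration giving complete inhibition or marked growth reduction versus the drug-free control.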
# [2] = system: Phocaeicola vulgatus; experiment: Antimicrobial activity against Bacteroides vulgatus under anaerobic conditions after 44 hrs by CLSI-M11-47 protocol based agar dilution method; in short: as §1
# [3] = system: Prevotella intermedia; experiment: Antimicrobial activity against Prevotella intermedia under anaerobic conditions after 44 hrs by CLSI-M11-47 protocol based agar dilution method
# In short: (§2)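 Clinical isolates were stored at −70°C in 20% skim milk and identified phenotypically or by partial 16S rRNA sequencing. Each strain was subcultured twice from frozen stock. Cell paste from 48-h cultures was suspended in brucella broth to a 0.5 McFarland standard. About 10^5 CFU per spot were applied by Steers replicator to agar dilution plates prepared on the day of testing. Plates were incubated 44 h at 37°C in an anaerobic chamber. MIC was taken as the lowest concentration giving complete inhibition or marked reduction of growth versus the drug-free control.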
# [4] = system: Prevotella disiens; experiment: Antimicrobial activity against Prevotella disiens under anaerobic conditions after 44 hrs by CLSI-M11-47 protocol based agar dilution method; in short: as §2
# [5] = system: Prevotella tannerae; experiment: Antimicrobial activity against Prevotella tannerae under anaerobic conditions after 44 hrs by CLSI-M11-47 protocol based agar dilution method; conditions: Alloprevotella tannerae; in short: as §2
# [6] = system: Porphyromonas asaccharolytica; experiment: Antimicrobial activity against Porphyromonas asaccharolyticus under anaerobic conditions after 44 hrs by CLSI-M11-47 protocol based agar dilution method; in short: as §2
# [7] = system: Fusobacterium nucleatum; experiment: Antimicrobial activity against Fusobacterium nucleatum under anaerobic conditions after 44 hrs by CLSI-M11-47 protocol based agar dilution method; in short: as §2
# [8] = system: Fusobacterium necrophorum; experiment: Antimicrobial activity against Fusobacterium necrophorum under anaerobic conditions after 44 hrs by CLSI-M11-47 protocol based agar dilution method; in short: as §1
# [9] = system: Veillonella; experiment: Antimicrobial activity against Veillonella spp. under anaerobic conditions after 44 hrs by CLSI-M11-47 protocol based agar dilution method; in short: as §2
# [10] = system: Anaerococcus prevotii; experiment: Antimicrobial activity against Anaerococcus prevotii under anaerobic conditions after 44 hrs by CLSI-M11-47 protocol based agar dilution method; in short: as §1
# [11] = system: Finegoldia magna; experiment: Antimicrobial activity against Finegoldia magna under anaerobic conditions after 44 hrs by CLSI-M11-47 protocol based agar dilution method; in short: as §1
# [12] = system: Peptoniphilus asaccharolyticus; experiment: Antimicrobial activity against Peptoniphilus asaccharolyticus under anaerobic conditions after 44 hrs by CLSI-M11-47 protocol based agar dilution method; in short: as §2
# [13] = system: Peptostreptococcus anaerobius; experiment: Antimicrobial activity against Peptostreptococcus anaerobius under anaerobic conditions after 44 hrs by CLSI-M11-47 protocol based agar dilution method; in short: as §2
# [14] = system: Peptostreptococcus stomatis; experiment: Antimicrobial activity against Peptostreptococcus stomatis under anaerobic conditions after 44 hrs by CLSI-M11-47 protocol based agar dilution method; in short: as §2
# [15] = system: Anaerococcus lactolyticus; experiment: Antimicrobial activity against Anaerococcus lactolyticus under anaerobic conditions after 44 hrs by CLSI-M11-47 protocol based agar dilution method; in short: as §1
# [16] = system: Gemella morbillorum; experiment: Antimicrobial activity against Gemella morbillorum under anaerobic conditions after 44 hrs by CLSI-M11-47 protocol based agar dilution method; in short: as §2
# [17] = system: Peptoniphilus harei; experiment: Antimicrobial activity against Peptoniphilus harei under anaerobic conditions after 44 hrs by CLSI-M11-47 protocol based agar dilution method; in short: as §2
# [18] = system: Actinomyces israelii; experiment: Antimicrobial activity against Actinomyces israelii under anaerobic conditions after 44 hrs by CLSI-M11-47 protocol based agar dilution method; in short: as §1
# [19] = system: Schaalia meyeri; experiment: Antimicrobial activity against Actinomyces meyeri under anaerobic conditions after 44 hrs by CLSI-M11-47 protocol based agar dilution method; in short: as §1
# [20] = system: Schaalia odontolytica; experiment: Antimicrobial activity against Actinomyces odontolyticus under anaerobic conditions after 44 hrs by CLSI-M11-47 protocol based agar dilution method; in short: as §1
# [21] = system: Cutibacterium acnes; experiment: Antimicrobial activity against Propionibacterium acnes under anaerobic conditions after 44 hrs by CLSI-M11-47 protocol based agar dilution method; in short: as §2
# [22] = system: Eggerthella lenta; experiment: Antimicrobial activity against Eggerthella lenta under anaerobic conditions after 44 hrs by CLSI-M11-47 protocol based agar dilution method; in short: as §1
# [23] = system: Collinsella aerofaciens; experiment: Antimicrobial activity against Colinsella aerofaciens under anaerobic conditions after 44 hrs by CLSI-M11-47 protocol based agar dilution method; in short: as §1
# [24] = system: Eubacterium contortum; experiment: Antimicrobial activity against Eubacterium contortum under anaerobic conditions after 44 hrs by CLSI-M11-47 protocol based agar dilution method; conditions: Faecalicatena contorta; in short: as §1
# [25] = system: Mogibacterium timidum; experiment: Antimicrobial activity against Mogibacterium timidum under anaerobic conditions after 44 hrs by CLSI-M11-47 protocol based agar dilution method; in short: as §2
# [26] = system: Lacticaseibacillus rhamnosus; experiment: Antimicrobial activity against Lactobacillus rhamnosus under anaerobic conditions after 44 hrs by CLSI-M11-47 protocol based agar dilution method; in short: as §2
# [27] = system: [Clostridium] innocuum; experiment: Antimicrobial activity against Clostridium […] under anaerobic conditions after 44 hrs by CLSI-M11-47 protocol based agar dilution method; in short: as §1
# [28] = system: Enterocloster clostridioformis; experiment: Antimicrobial activity against Clostridium clostridioforme under anaerobic conditions after 44 hrs by CLSI-M11-47 protocol based agar dilution method; in short: as §1
# [29] = system: Clostridium cadaveris; experiment: Antimicrobial activity against Clostridium cadaveris under anaerobic conditions after 44 hrs by CLSI-M11-47 protocol based agar dilution method; in short: as §1
# [30] = system: Clostridium hylemonae; experiment: Antimicrobial activity against Clostridium hylemonae under anaerobic conditions after 44 hrs by CLSI-M11-47 protocol based agar dilution method; in short: as §1
# [31] = system: Clostridium paraputrificum; experiment: Antimicrobial activity against Clostridium paraputrificum under anaerobic conditions after 44 hrs by CLSI-M11-47 protocol based agar dilution method; in short: as §1
# [32] = system: Eubacterium limosum; experiment: Antimicrobial activity against Eubacterium limosum under anaerobic conditions after 44 hrs by CLSI-M11-47 protocol based agar dilution method; in short: as §1
smiles,measurement,setting,value
CO/N=C(\C(=O)N[C@@H]1C(=O)N2C(C(=O)O)=C(CSc3nc(=O)c(O)nn3C)CS[C@H]12)c1csc(N)n1 [CEFTRIAXONE],MIC50,[1],> 64 µg/mL
same,MIC90,[1],> 64 µg/mL
same,MIC50,[2],> 64 µg/mL
same,MIC90,[2],> 64 µg/mL
same,MIC50,[3],1 µg/mL
same,MIC90,[3],16 µg/mL
same,MIC50,[4],1 µg/mL
same,MIC90,[4],8 µg/mL
same,MIC50,[5],1 µg/mL
same,MIC90,[5],8 µg/mL
same,MIC50,[6],0.06 µg/mL
same,MIC90,[6],0.06 µg/mL
same,MIC50,[7],0.125 µg/mL
same,MIC90,[7],0.5 µg/mL
same,MIC50,[8],0.015 µg/mL
same,MIC90,[8],0.03 µg/mL
same,MIC50,[9],4 µg/mL
same,MIC90,[9],8 µg/mL
same,MIC50,[10],0.25 µg/mL
same,MIC90,[10],0.5 µg/mL
same,MIC50,[11],4 µg/mL
same,MIC90,[11],8 µg/mL
same,MIC50,[12],0.125 µg/mL
same,MIC90,[12],0.25 µg/mL
same,MIC50,[13],2 µg/mL
same,MIC90,[13],8 µg/mL
same,MIC50,[14],2 µg/mL
same,MIC90,[14],8 µg/mL
same,MIC50,[15],0.25 µg/mL
same,MIC90,[15],16 µg/mL
same,MIC50,[16],0.25 µg/mL
same,MIC90,[16],16 µg/mL
same,MIC50,[17],0.25 µg/mL
same,MIC90,[17],16 µg/mL
same,MIC50,[18],0.125 µg/mL
same,MIC90,[18],0.5 µg/mL
same,MIC50,[19],0.125 µg/mL
same,MIC90,[19],0.5 µg/mL
same,MIC50,[20],0.125 µg/mL
same,MIC90,[20],0.5 µg/mL
same,MIC50,[21],0.015 µg/mL
same,MIC90,[21],0.06 µg/mL
same,MIC50,[22],> 64 µg/mL
same,MIC90,[22],> 64 µg/mL
same,MIC50,[23],0.5 µg/mL
same,MIC90,[23],2 µg/mL
same,MIC50,[24],0.5 µg/mL
same,MIC90,[24],2 µg/mL
same,MIC50,[25],0.5 µg/mL
same,MIC90,[25],2 µg/mL
same,MIC50,[26],32 µg/mL
same,MIC90,[26],64 µg/mL
same,MIC50,[27],8 µg/mL
same,MIC90,[27],16 µg/mL
same,MIC50,[28],4 µg/mL
same,MIC90,[28],32 µg/mL
same,MIC50,[29],2 µg/mL
same,MIC90,[29],64 µg/mL
same,MIC50,[30],2 µg/mL
same,MIC90,[30],64 µg/mL
same,MIC50,[31],2 µg/mL
same,MIC90,[31],64 µg/mL
same,MIC50,[32],0.5 µg/mL
same,MIC90,[32],2 µg/mL
